What all share (type): functional
Assay [1] concerns A549. Briefly: Cytotoxicity against human A549 cells assessed as cell viability at 20 uM after 3 days by colorimetric MTT assay. The following applies: A549, 72 h, read-out: Activity. In short, it runs like this:
(§1)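 A549 and DLD-1 cells from ATCC, grown as recommended, were seeded at 5000 cells/well the day before dosing. They were exposed for 3 days in medium with 5% FBS to compound diluted from 20 mM DMSO stocks (final up to 20 µM, 0.1% v/v DMSO). Cells then received 0.5 mg/mL MTT for 4 h, formazan was dissolved in 10% SDS/10 mM HCl, and A595 was read. Viability is % of 0.1% DMSO control; two experiments, triplicate points.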
For orientation: Formazan colour is commonly taken as a measure of viable cells.

Assay [2] deals with DLD-1. Briefly: Cytotoxicity against human DLD1 cells assessed as cell viability at 20 uM after 3 days by colorimetric MTT assay. The following applies: DLD-1, 72 h, read-out: Activity. In short, it runs like this: as §1
For assay [3], the system named is MV4-11. Nature of the assay: Cytotoxicity against human MV4-11 cells assessed as cell viability at 1 uM after 3 days by colorimetric MTT assay. The following applies: MV4-11, 72 h, read-out: Activity. In short, it runs like this: (§2)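 MV4-11 leukemia cells from ATCC, grown as recommended, were plated at 40,000 cells/well immediately before treatment. They were cultured 3 days in 5% FBS medium with compound from 20 mM DMSO stocks diluted in RPMI (final ≤20 µM, 0.1% v/v DMSO). MTT (0.5 mg/mL, 4 h) was followed by SDS/HCl solubilization and absorbance at 595 nm. Percent viability is relative to DMSO-treated controls; run twice in triplicate.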

Assay [4] relates to MV4-11. Briefly: Cytotoxicity against human MV4-11 cells assessed as cell viability at 20 uM after 3 days by colorimetric MTT assay. The settings on record: MV4-11, 72 h, read-out: Activity. In short, it runs like this: as §2
Assay [5] has as its system A549. Nature of the assay: Cytotoxicity against human A549 cells assessed as cell viability at 1 uM after 3 days by colorimetric MTT assay. The settings on record: A549, 72 h, read-out: Activity. In short, it runs like this: as §1
Assay [6] concerns DLD-1. Nature of the assay: Cytotoxicity against human DLD1 cells assessed as cell viability at 1 uM after 3 days by colorimetric MTT assay. The settings on record: DLD-1, 72 h, read-out: Activity. Summed up:
as §1

In assay [7] the test system is A549. Nature of the assay: Cytotoxicity against human A549 cells assessed as cell viability at 10 uM after 3 days by colorimetric MTT assay. The following applies: A549, 72 h, read-out: Activity. In short, it runs like this: as §1
Assay [8] has as its system MV4-11. Nature of the assay: Cytotoxicity against human MV4-11 cells assessed as cell viability at 10 uM after 3 days by colorimetric MTT assay. The following applies: MV4-11, 72 h, read-out: Activity. In short, it runs like this: as §2
Assay [9] has as its system DLD-1. Briefly: Cytotoxicity against human DLD1 cells assessed as cell viability at 10 uM after 3 days by colorimetric MTT assay. The following applies: DLD-1, 72 h, read-out: Activity. In short, it runs like this:
as §1

For the compound `O=C1COc2ccc(-c3[nH]c(-c4ccccc4)nc3-c3ccccc3)cc2N1`, the viability at 20 µM in assay [1] worked out at 58.5%; in assay [2] it was 47.3%; in assay [4], 7.6%. Also, the results for the viability at 1 µM in assay [3], in assay [5] and in [6] were 105%, 95.6% and 98.2%, respectively.
For `O=C1COc2ccc(-c3[nH]c(-c4ccc(Cl)cc4Cl)nc3-c3ccccc3)cc2N1`, the figures for the viability at 20 µM in [1], in assay [2] and in assay [4] were 68.3%, 61.9% and 41.1%, respectively. Further, the viability at 1 µM in [3] amounted to 109%; in [5], 97.4%; in [6] it was 97.8%.
With `O=C1COc2ccc(-c3[nH]c(-c4ccc(F)cc4)nc3-c3ccccc3)cc2N1`, the viability at 20 µM is 37.5% in assay [1], 29.5% in [2] and 1.1% in assay [4]. Also, the viability at 1 µM stood at 108% in [3], 97.1% in [5] and 94.8% in assay [6].
For the compound `COc1ccc(-c2nc(-c3ccccc3)c(-c3ccc4c(c3)NC(=O)CO4)[nH]2)cc1`, the values for the viability at 20 µM in assay [1], in assay [2] and in assay [4] were 38.1%, 19.1% and 1.2%, respectively. Besides, the results for the viability at 1 µM in [3], in [5] and in assay [6] were 108%, 101% and 96%, respectively.
For `O=C1COc2ccc(-c3[nH]c(-c4c[nH]c5ncccc45)nc3-c3ccccc3)cc2N1`, the results for the viability at 20 µM in [1], in assay [2] and in [4] were 86.8%, 53.5% and 8.9%, respectively. In addition, the viability at 1 µM worked out at 111% in assay [3], 100% in [5] and 97.7% in assay [6].
In the case of `O=C1COc2ccc(-c3[nH]c(-c4ccc(C(F)(F)F)cc4)nc3-c3ccccc3)cc2N1`, the viability at 20 µM in [1] worked out at 21.7%; in [2], 12.1%; in assay [4], 0.6%. The results for the viability at 1 µM in assay [3], in assay [5] and in assay [6] were 111%, 103% and 95%, respectively.
With `O=C1COc2ccc(-c3nn(-c4ccccc4)cc3-c3ccccc3)cc2N1`, the values for the viability at 20 µM in assay [1], in [2] and in [4] were 59.7%, 47.7% and 97.9%, respectively. For the same compound, the viability at 1 µM in assay [3] was found to be 117%; in assay [5], 92.2%; in assay [6] it was 77%.
Turning to `Cc1ccccc1-n1cc(-c2ccccc2)c(-c2ccc3c(c2)NC(=O)CO3)n1`, the viability at 20 µM turned out to be 85.3% in [1], 62.9% in assay [2] and 54.2% in assay [4]. In addition, the figures for the viability at 1 µM in assay [3], in assay [5] and in [6] were 99.4%, 94.8% and 92.2%, respectively.
In the case of `O=C1COc2ccc(-c3nn(-c4ccc(Br)cc4)cc3-c3ccccc3)cc2N1`, the values for the viability at 20 µM in assay [1], in [2] and in [4] were 58.8%, 54.2% and 91.5%, respectively. Besides, the results for the viability at 1 µM in assay [3], in assay [5] and in assay [6] were 108%, 81.5% and 66.4%, respectively.
Take `O=C1COc2ccc(-c3nn(-c4ccc(Cl)cc4)cc3-c3ccccc3)cc2N1`: the viability at 20 µM is 52.4% in [1], 47.1% in assay [2] and 91.9% in assay [4]. Besides, the viability at 1 µM in assay [3] stood at 108%; in [5] it was 84.4%; in assay [6], 61.9%.
For the compound `O=C1COc2ccc(-c3nn(-c4ccc(F)cc4)cc3-c3ccccc3)cc2N1`, the viability at 20 µM amounted to 56.4% in [1], 45.2% in assay [2] and 92.6% in assay [4]. In addition, the viability at 1 µM in assay [3] was found to be 107%; in assay [5] it was 78.2%; in assay [6], 64.4%.
On to `O=C1COc2ccc(-c3nn(-c4cc(Cl)cc(Cl)c4)cc3-c3ccccc3)cc2N1`, for which the viability at 20 µM in assay [1] was 70.2%; in [2] it was 52.2%; in [4], 50.5%. Moreover, the viability at 1 µM in [3] was 105%; in assay [5], 93.1%; in assay [6] it was 90.3%.
On to `COc1ccc(-n2cc(-c3ccccc3)c(-c3ccc4c(c3)NC(=O)CO4)n2)cc1`, for which the viability at 20 µM in assay [1] worked out at 42.6%; in assay [2] it was 35.6%; in [4], 59.9%. For the same compound, the viability at 1 µM in assay [3] is 106%; in assay [5], 95.6%; in [6], 92.2%.
As for `C#Cc1cccc(Nc2ncnc3cc(OCCOC)c(OCCOC)cc23)c1` [ERLOTINIB], the values for the viability at 10 µM in assay [7], in assay [8] and in assay [9] were 68.5%, 16.8% and 55.4%, respectively. The viability at 1 µM came to 98.3% in assay [3], 83% in assay [5] and 85.7% in assay [6].
As to `COc1cc2ncnc(Nc3ccc(F)c(Cl)c3)c2cc1OCCCN1CCOCC1` [GEFITINIB], the viability at 10 µM in [7] worked out at 61.5%; in assay [8], 7%; in assay [9], 65.7%. Moreover, the viability at 1 µM amounted to 92.4% in assay [3], 84.4% in assay [5] and 87% in assay [6].
For `Cc1ccc(NC(=O)c2ccc(CN3CCN(C)CC3)cc2)cc1Nc1nccc(-c2cccnc2)n1` [IMATINIB], the figures for the viability at 10 µM in assay [7], in [8] and in assay [9] were 98.6%, 82% and 91.5%, respectively. The viability at 1 µM worked out at 105% in assay [3], 108% in assay [5] and 89.9% in assay [6].
In the case of `CNC(=O)c1cc(Oc2ccc(NC(=O)Nc3ccc(Cl)c(C(F)(F)F)c3)cc2)ccn1` [SORAFENIB], the viability at 10 µM in assay [7] came out at 28.6%; in assay [8], 0.7%; in assay [9], 28%. For the same compound, the viability at 1 µM in [3] is 1.6%; in [5], 103%; in assay [6], 93.4%.
For the compound `CCN(CC)CCNC(=O)c1c(C)[nH]c(/C=C2\C(=O)Nc3ccc(F)cc32)c1C` [SUNITINIB], the viability at 10 µM is 37.4% in [7], 0.5% in [8] and 52.7% in assay [9]. For the same compound, the viability at 1 µM in [3] was 1.4%; in assay [5], 102%; in [6] it was 92.9%.
Regarding `COc1cc2/c(=N/c3ccc(Br)cc3F)nc[nH]c2cc1OCC1CCN(C)CC1` [VANDETANIB], the viability at 10 µM in assay [7] is 41.7%; in assay [8], 1.6%; in assay [9], 37.9%. Further, the viability at 1 µM in [3] is 84.1%; in [5] it was 88.7%; in assay [6], 88.6%.

The values above are taken from ChEMBL document CHEMBL1828548, “Synthesis and pharmacological evaluations of novel 2H-benzo[b][1,4]oxazin-3(4H)-one derivatives as a new class of anti-cancer agents” (2011).
